Screening results from PubChem.
CFTR F508del cor: F508del CFTR correction, initial screen, CFBE line, single point; CFBE cells, YFP halide quenching; stimulated with forskolin plus potentiator P3; % fluorescence drop versus neutral controls; activity (quench increase), % at 7.58 µM; 350,000 tested, 0.36% active; AID 720511, 2013;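 active = mean added fluorescence quench of at least 8% versus neutral control, with both replicates also reaching 8%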;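 note: cells transiently co-express mutant CFTR-F508del with the halide-sensitive YFP; corrector assay measuring rescue of mutant channel to the surface after 24 h compound exposure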
rRNA inh HTS: reduced GFP signal of wild-type E. coli, primary screen, bacterial rRNA inhibitor project, GFP/RFP fluorescence, OD600, single point; E. coli WT GFP vs humanized-ribosome RFP mutants, 24 h; stronger effect = lower value; DMSO median 0, no signal -100; GFP signal change (wild-type ribosome), % (concentration not given with the values); 350,000 tested, 1.6% active; AID 720706, 2013;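 active = significant combined selectivity score with lowered wild-type GFP, culture density cut under 30%, mutant RFP and density less affected; inactive = any of these conditions unmet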
Env fusion inh: inhibitors of HIV-1 Env-driven cell-cell fusion, primary screen, HeLa-JRFL effector, CEM21 target cells, luciferase; inhibition, % at 12.3 µM; 360,000 tested, 1.1% active;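 active = mean replicate inhibition score of at least 50 and every replicate individually at or above 50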
GSIS activator: GLuc luminescence reporter in INS-1E cells, primary screen for activators of glucose-dependent secretion of insulin | INS-1E GLuc reporter insulin secretion, 2-3 h | activation, % at 16.6 µM | 370,000 tested, 0.61% active;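 active = lowest replicate activation of at least 40%, so every replicate reaches that level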
miR-122 sensor: miR-122 Renilla sensor signal increase in Huh7, primary screen, miR-122 inhibitor project, cell-based, single point, plate reader. 340,000 tested, 0.3% active. Huh7 miR-122 Renilla luciferase sensor, 48 h; neutral wells = 0, positive control = 100. activation (reporter increase), % at 12.5 µM. AID 602342, 2012;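 active = mean replicate activation score at least 90 and every replicate individually at or above 90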;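 note: higher luciferase means less miR-122 activity so hits act as miR-122 inhibitors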
Cneo AK release: Cryptococcus neoformans cell lysis inducers, primary screen, AK release luminescence, single concentration; C. neoformans lysis, adenylate kinase release luminescence, 4 h; normalised: neutral wells 0, clomiphene wells 100; lysis activity, % at 15 µM; 360,000 tested, 0.2% active; AID 651654, 2012;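 active = mean lysis activity across replicates of at least 80%, whatever share of replicates individually reach that level; inactive = mean lysis activity below 80%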
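Material – Cryptococcus neoformans yeast cells · Quantity – 5 × 10^6 yeast cells/mL · Buffer or medium – YPD medium · Compound – single dose · Timing – 4 h static compound exposure, 37 °C, read 1 h post-reagent · Signal – adenylate kinase release luminescence · Read-out basis – lysis from increased AK signal · Benchmarks – Clomiphene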
Each line names hits and unclear results; the compound was inactive in the other large screens; [ ] = remark or other dose. Only some compounds are listed: those with a hit (about 3.1% of all), similar ones and a draw of the others.

O=[N+]([O-])c1cccc(/C=N/n2c(-c3cccnc3)n[nH]c2=S)c1	GSIS activator 54 (no result: CFTR F508del cor, rRNA inh HTS, miR-122 sensor)
CCN(CC)S(=O)(=O)c1cccc(C(=O)N/N=C(\C)c2cccs2)c1	none
CC(C)CC#Cc1ccc2c(c1)O[C@@H](CN(C)S(=O)(=O)c1cccc(F)c1)[C@@H](C)CN([C@@H](C)CO)S2(=O)=O	Env fusion inh 77[16.7 µM] (no result: rRNA inh HTS, GSIS activator)
CN(Cc1ccccc1)c1nc2c(c(=O)[nH]c(=O)n2C)n1C	none (no result: CFTR F508del cor, rRNA inh HTS, Env fusion inh, GSIS activator)
CC(C)Cn1c(SCC(=O)Nc2ccc3[nH]c(=O)[nH]c3c2)nc2ccccc2c1=O	GSIS activator 45
Cn1c(=O)[nH]c(=O)c2c1nc(N1CCCC1)n2CCO	none (no result: miR-122 sensor)
O=C(C[C@@H]1C[C@@H]2c3cc(NC(=O)Nc4ccc(C(F)(F)F)cc4)ccc3O[C@@H]2[C@H](CO)O1)NCCc1ccccc1	none
CCCNC(=O)C[C@@H]1C[C@H]2c3cc(NC(=O)CN(C)C)ccc3O[C@H]2[C@@H](CO)O1	none
CS(=O)(=O)N1CC(=O)N2[C@H](C1)[C@H](c1ccc(C#Cc3ccc(F)cc3)cc1)[C@@H]2CO	CFTR F508del cor 10 (no result: Env fusion inh, miR-122 sensor, Cneo AK release)
CCOc1ccc(CCNC(=O)COC(=O)c2cccc(N(C)C)c2)cc1OCC	GSIS activator 52.1 (no result: Cneo AK release)
COC(=O)[C@]12C[C@H](CC(=O)NCC34CC5CC(CC(C5)C3)C4)C(=O)N(CCC3=CCCCC3)C1=C[C@H](C(C)(C)C)O[C@@H]2C	none (no result: miR-122 sensor, Cneo AK release)
Cn1c(=O)c2c(-c3ccccc3)n(-c3ccccc3F)cc2n(C)c1=O	none
CCN(CCn1cccn1)C(=O)CC1C(=O)NCCN1CCc1ccccc1 (centres undefined)	Env fusion inh 88
Cc1ccccc1-c1cnc2c(c1)C(=O)N([C@H](C)CO)C[C@@H](C)[C@H](CN(C)Cc1ccccc1F)O2	miR-122 sensor 121.2[16.7 µM]
CC(=O)Oc1ccc(Cl)cc1/C=C/c1ccc2ccccc2n1	GSIS activator 53 (no result: CFTR F508del cor, rRNA inh HTS, Env fusion inh, miR-122 sensor, Cneo AK release)
S=C(NCCc1ccccc1)Nc1nccs1	CFTR F508del cor 9.2, rRNA inh HTS -22
C[C@H]1CN([C@@H](C)CO)C(=O)c2cc(NS(C)(=O)=O)ccc2O[C@H]1CN(C)CC1CC1	none
O=C(Nc1ccc(S(=O)(=O)NC2CCCCC2)cc1)c1ccc(Br)o1	miR-122 sensor 128 (no result: Env fusion inh)
COc1cc(C2c3cc4c(cc3OC(NNC(N)=O)C2C)OCO4)cc(OC)c1OC (centres undefined)	none (no result: Cneo AK release)
O=C1CCCc2cnnn2COCCN1	none (no result: CFTR F508del cor, Env fusion inh, miR-122 sensor, Cneo AK release)
CC(=O)N1CCc2cc(S(=O)(=O)N3c4ccccc4CC3C)ccc21 (centres undefined)	CFTR F508del cor 10 (no result: Env fusion inh, miR-122 sensor)
CC1(C)CC(=O)C=C(NCc2ccc(Cl)c(Cl)c2)C1	Env fusion inh 60 (no result: CFTR F508del cor, rRNA inh HTS, miR-122 sensor, Cneo AK release)
CC(=NNC(=S)SCc1ccccc1)c1ccccn1	Env fusion inh 79 (no result: GSIS activator, miR-122 sensor, Cneo AK release)
CC(=O)N(C)C[C@@H]1Oc2ccc(NS(C)(=O)=O)cc2CC(=O)N(C)C[C@H]1C	none (no result: CFTR F508del cor, Env fusion inh, miR-122 sensor, Cneo AK release)
COc1ccccc1CNC(=O)CSc1ccc(-c2ccccn2)nn1	none (no result: miR-122 sensor, Cneo AK release)
COc1cccc(CN2[C@@H]3CNC[C@H]2C3c2ccc(/C=C/c3ccccc3)cc2)c1 (some centres undefined)	none (no result: Env fusion inh, miR-122 sensor, Cneo AK release)
COc1ccc(/C=C/C(=O)NCCNC(=O)c2ccccc2)cc1OC	rRNA inh HTS -22.0
C=C1C(=O)[C@]23C[C@H]1CCC2[C@@]1(C)C(C[C@@H]3O)[C@](C)(C(=O)OC)CC[C@@H]1O (some centres undefined)	GSIS activator 86.8
CCOC(=O)N1CCN(C(=O)CN(c2cccc(C)c2)S(=O)(=O)c2ccc(C)cc2)CC1	none (no result: CFTR F508del cor, rRNA inh HTS, Env fusion inh, GSIS activator)
COc1ccccc1S(=O)(=O)Cc1ccc(C(=O)N2CCN(c3cccc(Cl)c3)CC2)o1	Env fusion inh 98 (no result: CFTR F508del cor, rRNA inh HTS, GSIS activator)
